Measurements reported in PMC3698760 (Journal of the American Heart Association: Cardiovascular …, 2013).
“Also recorded” adds a separate entry of the source.

Columns and labels:
Circular dichroism = type: physicochemical; details: CD spectra in water, 200 to 260 nm
Procedure, shortened: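 Spectra of peptides and human apoA-I (17.8 to 178 μmol/L) recorded at 25°C in a thermostatted quartz cell with 0.1 mm path length, scanning 200–260 nm. Results expressed as mean residue ellipticity (deg cm² dmol⁻¹).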

[1] = human whole plasma, 60 minutes at 37°C; FAMP5 0.2 to 2.0 mg/mL, ACD-FAMP5 2.0 mg/mL
Procedure, shortened: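 Human whole plasma was incubated with saline, test peptide (0.2 to 2.0 mg/mL) or acridone-labelled peptide (2.0 mg/mL) for 60 min at 37°C. Samples were run on agarose gel electrophoresis with cholesterol staining, transferred to PVDF and immunoblotted with goat anti-human apoA-I antibody. The fluorescent label was visualized on the gel under UV light.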

apoE‐deficient mice = assay: Plasma lipoprotein profiles analyzed by HPLC, 16-week treatment; type: in vivo; details: 3 times a week, 16 weeks
Procedure, shortened: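 Plasma from apoE−/− mice after 16-week i.p. dosing (3 times weekly) was separated by HPLC into 20 particle-size subfractions. Each subfraction was assayed enzymatically for total cholesterol, free cholesterol, triglycerides and phospholipids; mean±SD.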

[2] = high-dose 50 mg/kg per day i.p., n=7, mean±SD
[3] = low-dose 10 mg/kg per day i.p., n=5, mean±SD

Substance: H-ALEHLFTLYEKALKALEDLLKKLL-OH [FAMP5]
- α‐helical conformation (CD spectra) (Circular dichroism): formed strong α‐helical conformations
- conversion of α HDL to pre‐β HDL on agarose gel electrophoresis [1]: shifted the α HDL band to the pre‐β HDL position; also recorded: completely converted α HDL to pre‐β HDL
- Cholesterol, CM (>80 nm) (apoE‐deficient mice; [2]): 173.4 ± 24.0 mg/dL
- Cholesterol, HDL (8 to 16 nm) (apoE‐deficient mice; [2]): 20.3 ± 3.1 mg/dL
- Cholesterol, LDL (16 to 30 nm) (apoE‐deficient mice; [2]): 157.9 ± 32.1 mg/dL
- Cholesterol, VLDL (30 to 80 nm) (apoE‐deficient mice; [2]): 509.1 ± 73.8 mg/dL
- Free cholesterol, CM (>80 nm) (apoE‐deficient mice; [2]): 76.6 ± 13.7 mg/dL
- Free cholesterol, HDL (8 to 16 nm) (apoE‐deficient mice; [2]): 10.0 ± 1.1 mg/dL
- Free cholesterol, LDL (16 to 30 nm) (apoE‐deficient mice; [2]): 75.0 ± 14.1 mg/dL
- Free cholesterol, VLDL (30 to 80 nm) (apoE‐deficient mice; [2]): 213.8 ± 33.7 mg/dL
- Phospholipids, CM (>80 nm) (apoE‐deficient mice; [2]): 84.3 ± 14.2 mg/dL
- Phospholipids, HDL (8 to 16 nm) (apoE‐deficient mice; [2]): 23.1 ± 5.2 mg/dL
- Phospholipids, LDL (16 to 30 nm) (apoE‐deficient mice; [2]): 110.6 ± 26.5 mg/dL
- Phospholipids, VLDL (30 to 80 nm) (apoE‐deficient mice; [2]): 259.9 ± 44.9 mg/dL
- Triglyceride, CM (>80 nm) (apoE‐deficient mice; [2]): 22.1 ± 6.6 mg/dL
- Triglyceride, HDL (8 to 16 nm) (apoE‐deficient mice; [2]): 3.7 ± 1.3 mg/dL
- Triglyceride, LDL (16 to 30 nm) (apoE‐deficient mice; [2]): 10.4 ± 2.2 mg/dL
- Triglyceride, VLDL (30 to 80 nm) (apoE‐deficient mice; [2]): 35.8 ± 9.7 mg/dL
- Cholesterol, CM (>80 nm) (apoE‐deficient mice; [3]): 175.4 ± 40.4 mg/dL
- Cholesterol, HDL (8 to 16 nm) (apoE‐deficient mice; [3]): 22.0 ± 3.7 mg/dL
- Cholesterol, LDL (16 to 30 nm) (apoE‐deficient mice; [3]): 133.1 ± 16.1 mg/dL
- Cholesterol, VLDL (30 to 80 nm) (apoE‐deficient mice; [3]): 529.9 ± 135.3 mg/dL
- Free cholesterol, CM (>80 nm) (apoE‐deficient mice; [3]): 70.7 ± 14.4 mg/dL
- Free cholesterol, HDL (8 to 16 nm) (apoE‐deficient mice; [3]): 9.1 ± 0.6 mg/dL
- Free cholesterol, LDL (16 to 30 nm) (apoE‐deficient mice; [3]): 65.6 ± 6.0 mg/dL
- Free cholesterol, VLDL (30 to 80 nm) (apoE‐deficient mice; [3]): 220.1 ± 49.0 mg/dL
- Phospholipids, CM (>80 nm) (apoE‐deficient mice; [3]): 78.4 ± 15.3 mg/dL
- Phospholipids, HDL (8 to 16 nm) (apoE‐deficient mice; [3]): 29.1 ± 4.9 mg/dL
- Phospholipids, LDL (16 to 30 nm) (apoE‐deficient mice; [3]): 94.4 ± 10.4 mg/dL
- Phospholipids, VLDL (30 to 80 nm) (apoE‐deficient mice; [3]): 263.8 ± 53.4 mg/dL
- Triglyceride, CM (>80 nm) (apoE‐deficient mice; [3]): 26.1 ± 16.8 mg/dL
- Triglyceride, HDL (8 to 16 nm) (apoE‐deficient mice; [3]): 2.9 ± 1.2 mg/dL
- Triglyceride, LDL (16 to 30 nm) (apoE‐deficient mice; [3]): 9.5 ± 2.3 mg/dL
- Triglyceride, VLDL (30 to 80 nm) (apoE‐deficient mice; [3]): 38.1 ± 19.4 mg/dL
